Source: ChEMBL document CHEMBL3045304, “Sesquiterpene lactones with potential use as natural herbicide models. 2. guaianolides” (2000)
Activity calls are given as the source filed them. The calls are words filed in the database; no cut-off is given here.

Columns and labels:
Lepidium sativum [1] = assay: Stimulation of hypocotyl length of Lepidium sativum at 0.1 mM or 1 mM after 5 days relative to untreated control; assay type: functional
Allium cepa [2] = assay: Inhibition of hypocotyl length of Allium cepa cv. Valenciana (onion) at 0.1 mM or 1 mM after 7 days relative to untreated control
Allium cepa [3] = assay: Stimulation of hypocotyl length of Allium cepa cv. Valenciana (onion) at 0.1 mM or 1 mM after 7 days relative to untreated control
Lactuca sativa [4] = assay: Inhibition of germination of Lactuca sativa cv. Roman (lettuce) at 0.1 mM or 1 mM after 5 days relative to untreated control; assay type: functional
In short: (§1)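 Lettuce and tomato seeds, 25 per dish on filter paper, received 5 mL test solution. Incubation was 5 days in the dark at 25 °C, with four replicates per concentration. Solutions were made at 10^-3 or 10^-4 M in 10 mM MES, diluted serially, and adjusted to pH 6.0. Parallel controls were run. Results are % difference from control.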

Triticum aestivum [5] = assay: Inhibition of hypocotyl length of Triticum aestivum cv. Cortex (wheat) at 0.1 mM or 1 mM after 5 days relative to untreated control; assay type: functional
In short: (§2)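 Wheat: 10 seeds per dish on filter paper with 5 mL test solution, 5 days in the dark at 25 °C, 10 replicates per concentration. Stock test solutions were 10^-3 or 10^-4 M in 10 mM MES, with lower levels made by dilution, all at pH 6.0. Parallel controls were run. Output is % difference from control.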

Solanum lycopersicum [6] = assay: Stimulation of germination of Solanum lycopersicum cv. Tres Cantos (tomato) at 0.1 mM or 1 mM after 5 days relative to untreated control; assay type: functional; in short: as §1
Lepidium sativum [7] = assay: Inhibition of hypocotyl length of Lepidium sativum at 0.1 mM or 1 mM after 4 days relative to untreated control
Solanum lycopersicum [8] = assay: Stimulation of hypocotyl length of Solanum lycopersicum cv. Tres Cantos (tomato) at 0.1 mM or 1 mM after 5 days relative to untreated control; assay type: functional; in short: as §1
Lactuca sativa [9] = assay: Inhibition of root length of Lactuca sativa cv. Roman (lettuce) at 0.1 mM or 1 mM after 5 days relative to untreated control; assay type: functional; in short: as §1
Lactuca sativa [10] = assay: Inhibition of hypocotyl length of Lactuca sativa cv. Roman (lettuce) at 0.1 mM or 1 mM after 5 days relative to untreated control; assay type: functional; in short: as §1
Solanum lycopersicum [11] = assay: Inhibition of germination of Solanum lycopersicum cv. Tres Cantos (tomato) at 0.1 mM or 1 mM after 5 days relative to untreated control; assay type: functional; in short: as §1
Allium cepa [12] = assay: Stimulation of germination of Allium cepa cv. Valenciana (onion) at 0.1 mM or 1 mM after 7 days relative to untreated control
Allium cepa [13] = assay: Inhibition of root length of Allium cepa cv. Valenciana (onion) at 0.1 mM or 1 mM after 5 days relative to untreated control; assay type: functional
Lactuca sativa [14] = assay: Stimulation of hypocotyl length of Lactuca sativa cv. Roman (lettuce) at 0.1 mM or 1 mM after 5 days relative to untreated control; assay type: functional; in short: as §1
Allium cepa [15] = assay: Inhibition of germination of Allium cepa cv. Valenciana (onion) at 0.1 mM or 1 mM after 5 days relative to untreated control; assay type: functional
Allium cepa [16] = assay: Stimulation of root length of Allium cepa cv. Valenciana (onion) at 0.1 mM or 1 mM after 7 days relative to untreated control
Lepidium sativum [17] = assay: Stimulation of root length of Lepidium sativum at 0.1 mM or 1 mM after 5 days relative to untreated control; assay type: functional
Triticum aestivum [18] = assay: Inhibition of root length of Triticum aestivum cv. Cortex (wheat) at 0.1 mM or 1 mM after 5 days relative to untreated control; assay type: functional; in short: as §2
Lactuca sativa [19] = assay: Stimulation of germination of Lactuca sativa cv. Roman (lettuce) at 0.1 mM or 1 mM after 5 days relative to untreated control; assay type: functional; in short: as §1
Solanum lycopersicum [20] = assay: Stimulation of root length of Solanum lycopersicum cv. Tres Cantos (tomato) at 0.1 mM or 1 mM after 5 days relative to untreated control; assay type: functional; in short: as §1
Triticum aestivum [21] = assay: Stimulation of root length of Triticum aestivum cv. Cortex (wheat) at 0.1 mM or 1 mM after 5 days relative to untreated control; assay type: functional; in short: as §2
Triticum aestivum [22] = assay: Stimulation of hypocotyl length of Triticum aestivum cv. Cortex (wheat) at 0.1 mM or 1 mM after 5 days relative to untreated control; assay type: functional; in short: as §2
Solanum lycopersicum [23] = assay: Inhibition of root length of Solanum lycopersicum cv. Tres Cantos (tomato) at 0.1 mM or 1 mM after 5 days relative to untreated control; assay type: functional; in short: as §1
Solanum lycopersicum [24] = assay: Inhibition of hypocotyl length of Solanum lycopersicum cv. Tres Cantos (tomato) at 0.1 mM or 1 mM after 5 days relative to untreated control; assay type: functional; in short: as §1
Lactuca sativa [25] = assay: Stimulation of root length of Lactuca sativa cv. Roman (lettuce) at 0.1 mM or 1 mM after 5 days relative to untreated control; assay type: functional; in short: as §1
Lepidium sativum [26] = assay: Inhibition of germination of Lepidium sativum at 0.1 mM or 1 mM after 4 days relative to untreated control
Triticum aestivum [27] = assay: Inhibition of germination of Triticum aestivum cv. Cortex (wheat) at 0.1 mM or 1 mM after 5 days relative to untreated control; assay type: functional; in short: as §2
Triticum aestivum [28] = assay: Stimulation of germination of Triticum aestivum cv. Cortex (wheat) at 0.1 mM or 1 mM after 5 days relative to untreated control; assay type: functional; in short: as §2
Lepidium sativum [29] = assay: Inhibition of root length of Lepidium sativum at 0.1 mM or 1 mM after 4 days relative to untreated control
Lepidium sativum [30] = assay: Inhibition of germination of Lepidium sativum at 0.1 mM or 1 mM after 4 days relative to untreated control; design: scale not given: the % may be the effect or the level left
Lepidium sativum [31] = assay: Inhibition of germination of Lepidium sativum at 0.1 mM or 1 mM after 5 days relative to untreated control; assay type: functional
Allium cepa [32] = assay: Stimulation of germination of Allium cepa cv. Valenciana (onion) at 0.1 mM or 1 mM after 5 days relative to untreated control; assay type: functional

In the case of `CC1=CC(=O)C2=C(C)C[C@H](O)[C@H]3[C@H](OC(=O)[C@@H]3C)[C@@H]12` [8ALPHA-HYDROXYACHILLIN], the Activity (Lepidium sativum [1]) is reported as “inactive”, the inhibition (Allium cepa [2]) is reported as “inactive” and the Activity (Allium cepa [3]) is reported as “inactive”. The inhibition (Lactuca sativa [4]) was “inactive”, the inhibition (Triticum aestivum [5]) was “inactive” and the Activity (Solanum lycopersicum [6]) was less than 20%. For the same compound, the inhibition (Lepidium sativum [7]) was “inactive”, the Activity (Solanum lycopersicum [8]) was less than 20% and the inhibition (Lactuca sativa [9]) was “inactive”. For the same compound, the inhibition (Lactuca sativa [10]) was “inactive”, the “inhibition (INH)” value (Solanum lycopersicum [11]) was less than 20% and the Activity (Allium cepa [12]) was “inactive”. For the same compound, the inhibition (Allium cepa [13]) was “inactive”, the Activity (Lactuca sativa [14]) was “inactive” and the inhibition (Allium cepa [15]) was “inactive”. For the same compound, the Activity (Allium cepa [16]) was “inactive”, the Activity (Lepidium sativum [17]) was “inactive” and the inhibition (Triticum aestivum [18]) was “inactive”. The Activity (Lactuca sativa [19]) was “inactive”, the Activity (Solanum lycopersicum [20]) was “inactive” and the Activity (Triticum aestivum [21]) was “inactive”. For the same compound, the Activity (Triticum aestivum [22]) was “inactive”, the inhibition (Solanum lycopersicum [23]) was “inactive” and the “inhibition (INH)” value (Solanum lycopersicum [24]) was less than 20%. The Activity (Lactuca sativa [25]) was “inactive”, the Activity (Lepidium sativum [26]) was “inactive” and the inhibition (Lepidium sativum [26]) was “inactive”. For the same compound, the inhibition (Triticum aestivum [27]) was “inactive”, the Activity (Triticum aestivum [28]) was “inactive” and the inhibition (Lepidium sativum [29]) was “inactive”.
In the case of `CC(=O)O[C@H]1CC(C)=C2C(=O)C=C(C)[C@@H]2[C@H]2OC(=O)[C@H](C)[C@H]21` [8ALPHA-ACETOXYACHILLIN], the Activity (Lepidium sativum [1]) is reported as “inactive”, the inhibition (Allium cepa [2]) is reported as “inactive” and the Activity (Allium cepa [3]) is reported as “inactive”. The inhibition (Lactuca sativa [4]) was “inactive”, the “inhibition (INH)” value (Triticum aestivum [5]) was less than 20% and the Activity (Solanum lycopersicum [6]) was “inactive”. For the same compound, the inhibition (Lepidium sativum [7]) was “inactive”, the Activity (Solanum lycopersicum [8]) was less than 20% and the “inhibition (INH)” value (Lactuca sativa [9]) was less than 20%. For the same compound, the “inhibition (INH)” value (Lactuca sativa [10]) was less than 20%, the inhibition (Solanum lycopersicum [11]) was “inactive” and the Activity (Allium cepa [12]) was “inactive”. The inhibition (Allium cepa [13]) was “inactive”, the Activity (Lactuca sativa [14]) was less than 20% and the inhibition (Allium cepa [15]) was “inactive”. The Activity (Allium cepa [16]) was “inactive”, the Activity (Lepidium sativum [17]) was “inactive” and the inhibition (Triticum aestivum [18]) was “inactive”. For the same compound, the Activity (Lactuca sativa [19]) was “inactive”, the Activity (Solanum lycopersicum [20]) was “inactive” and the Activity (Triticum aestivum [21]) was “inactive”. For the same compound, the Activity (Triticum aestivum [22]) was less than 20%, the inhibition (Solanum lycopersicum [23]) was “inactive” and the “inhibition (INH)” value (Solanum lycopersicum [24]) was less than 20%. For the same compound, the Activity (Lactuca sativa [25]) was less than 20%, the Activity (Lepidium sativum [26]) was “inactive” and the inhibition (Lepidium sativum [26]) was “inactive”. For the same compound, the “inhibition (INH)” value (Triticum aestivum [27]) was 20%, the Activity (Triticum aestivum [28]) was 20% and the inhibition (Lepidium sativum [29]) was “inactive”.
For `C=C1C(=O)O[C@H]2[C@H]1CCC(=C)[C@]13C[C@@H](O)C(=C)[C@]21OC(C)(C)O3`, the Activity (Lepidium sativum [1]) was greater than 40%, the inhibition (Allium cepa [2]) was “inactive” and the Activity (Allium cepa [3]) was “inactive”. The Activity (Lepidium sativum [30]) was 20%, the “inhibition (INH)” value (Lactuca sativa [4]) was less than 20% and the “inhibition (INH)” value (Triticum aestivum [5]) was less than 20%. The Activity (Solanum lycopersicum [6]) was “inactive”, the “inhibition (INH)” value (Lepidium sativum [7]) was greater than 40% and the Activity (Solanum lycopersicum [8]) was “inactive”. The “inhibition (INH)” value (Lactuca sativa [9]) was 20%, the inhibition (Lactuca sativa [10]) was “inactive” and the inhibition (Solanum lycopersicum [11]) was “inactive”. For the same compound, the inhibition (Allium cepa [13]) was “inactive”, the Activity (Lactuca sativa [14]) was “inactive” and the inhibition (Allium cepa [15]) was “inactive”. For the same compound, the Activity (Allium cepa [16]) was “inactive”, the Activity (Lepidium sativum [17]) was greater than 40% and the “inhibition (INH)” value (Triticum aestivum [18]) was less than 20%. For the same compound, the Activity (Lactuca sativa [19]) was less than 20%, the Activity (Solanum lycopersicum [20]) was “inactive” and the Activity (Triticum aestivum [21]) was less than 20%. The Activity (Triticum aestivum [22]) was less than 20%, the “inhibition (INH)” value (Lepidium sativum [31]) was 20% and the Activity (Allium cepa [32]) was “inactive”. The inhibition (Solanum lycopersicum [23]) was “inactive”, the inhibition (Solanum lycopersicum [24]) was “inactive” and the Activity (Lactuca sativa [25]) was 20%. The inhibition (Triticum aestivum [27]) was “inactive”, the Activity (Triticum aestivum [28]) was “inactive” and the “inhibition (INH)” value (Lepidium sativum [29]) was greater than 40%.
`C=C1CC[C@H]2C(=C)CC[C@H]3C(=C)C(=O)O[C@@H]3[C@@H]12` [DEHYDROCOSTUSLACTONE] was tested, and the Activity (Lepidium sativum [1]) was greater than 40%, the Activity (Lepidium sativum [30]) was 20% and the “inhibition (INH)” value (Lactuca sativa [4]) was 20%. For the same compound, the “inhibition (INH)” value (Triticum aestivum [5]) was 20%, the Activity (Solanum lycopersicum [6]) was “inactive” and the “inhibition (INH)” value (Lepidium sativum [7]) was greater than 40%. The Activity (Solanum lycopersicum [8]) was “inactive”, the inhibition (Lactuca sativa [9]) was “inactive” and the “inhibition (INH)” value (Lactuca sativa [10]) was less than 20%. The inhibition (Solanum lycopersicum [11]) was “inactive”, the Activity (Lactuca sativa [14]) was less than 20% and the Activity (Lepidium sativum [17]) was greater than 40%. For the same compound, the “inhibition (INH)” value (Triticum aestivum [18]) was greater than 40%, the Activity (Lactuca sativa [19]) was 20% and the Activity (Solanum lycopersicum [20]) was “inactive”. The Activity (Triticum aestivum [21]) was greater than 40%, the Activity (Triticum aestivum [22]) was 20% and the “inhibition (INH)” value (Lepidium sativum [31]) was 20%. For the same compound, the inhibition (Solanum lycopersicum [23]) was “inactive”, the inhibition (Solanum lycopersicum [24]) was “inactive” and the Activity (Lactuca sativa [25]) was “inactive”. For the same compound, the “inhibition (INH)” value (Triticum aestivum [27]) was greater than 40%, the Activity (Triticum aestivum [28]) was greater than 40% and the “inhibition (INH)” value (Lepidium sativum [29]) was greater than 40%.
